Data published in ChEMBL document CHEMBL1131195, “Antileishmanial chalcones: statistical design, synthesis, and three-dimensional quantitative structure-activity relationship analysis” (J Med Chem, 1998).

What was measured:
[1] = Inhibitory activity against phytohemagglutininin A-induced proliferation of human lymphocytes; format: functional
Method in brief: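 Human lymphocytes stimulated with phytohemagglutinin A were incubated in vitro with increasing concentrations of each chalcone, and inhibition of their proliferation was measured.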

Leishmania donovani [2] = test: Tested in vitro for anti-leishmanial activity against Leishmania donovani; format: functional, organism-based
Method in brief: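 In vitro assay using Leishmania donovani promastigotes incubated with increasing chalcone concentrations, with inhibition of parasite proliferation as the read-out.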

[3] = Inhibitory activity against phytohemagglutininin A-induced proliferation of human lymphocytes; Not tested due to low solubility; format: functional
Leishmania donovani [4] = test: Tested in vitro for anti-leishmanial activity against Leishmania. donovani; Not tested due to low solubility; format: functional, organism-based

Structure (SMILES)	IC50 [1] [µM]	IC50 (Leishmania donovani [2]) [µM]	IC50 [3]	IC50 (Leishmania donovani [4])
COc1ccc(C(=O)/C=C/c2ccc(Cl)cc2Cl)c(OC)c1OC	7.8	6.3		
COc1ccc(C(=O)/C=C/c2ccc(F)cc2F)c(OC)c1	12	27		
CN(C)c1ccc(/C=C/C(=O)c2ccc(O)cc2)cc1	130	79		
CCCCOc1ccc(C(=O)/C=C/c2ccc(OC)cc2OC)cc1		95	Not Active	
C=CCOc1ccc(C(=O)/C=C/c2cccc(OC)c2OC)cc1	96	49		
O=C(/C=C/c1ccc(Oc2ccccc2)cc1)c1ccc(C2CCCCC2)cc1			Not Active	Not Active
COc1cc(/C=C/C(=O)c2ccc([N+](=O)[O-])cc2)cc(OC)c1	20	16		
CCCCOc1ccccc1C(=O)/C=C/c1cc(OC)cc(OC)c1	13	7.2		
C=CCOc1ccc(C(=O)/C=C/c2c(OC)cccc2OC)cc1	96	81		
COc1cccc(/C=C/C(=O)c2ccc(O)cc2)c1OC	70	89		
COc1ccc(C(=O)/C=C/c2ccccc2[N+](=O)[O-])c(OC)c1OC	7	5.9		
COc1cccc(OC)c1/C=C/C(=O)c1ccc(O)cc1	60	82		
CN(C)c1ccc(/C=C/C(=O)c2ccc(N(C)C)cc2)cc1		30	Not Active	
CN(C)c1ccc(/C=C/C(=O)c2ccc([N+](=O)[O-])cc2)cc1			Not Active	Not Active
COc1ccc(/C=C/C(=O)c2ccc(F)cc2F)c(OC)c1	74	26		
COc1ccc(/C=C/C(=O)c2ccccc2O)c(OC)c1	144	35		
COc1cc(O)ccc1/C=C/C(=O)c1ccc(N(C)C)cc1	111	49		
COc1cc(/C=C/C(=O)c2ccccc2O)cc(OC)c1	8.1	3.8		
COc1cc(/C=C/C(=O)c2ccc(O)cc2)cc(OC)c1	14	12		
COc1cc(/C=C/C(=O)c2ccccc2F)cc(OC)c1	6	3.5		
COc1ccc(OC)c(C(=O)/C=C/c2ccc(Cl)cc2Cl)c1	5.7	7.8		
COc1cc(/C=C/C(=O)c2cccc(O)c2)cc(OC)c1	3.2	3.7		
COc1ccc(/C=C/C(=O)c2ccccc2Br)c(OC)c1	35	14		
COc1cc(OC)c(OC)cc1/C=C/C(=O)c1ccc(O)cc1	28	16		
CCCCCCOc1ccc(C(=O)/C=C/c2ccc(OC)cc2OC)cc1		136	Not Active	
COc1ccc(/C=C/C(=O)c2ccccc2)c(OC)c1	48	15		
C=CCOc1ccc(C(=O)/C=C/c2cc(OC)c(OC)c(OC)c2)cc1	30	41		

Structure (SMILES)	IC50 [1] [µM]	IC50 (Leishmania donovani [2]) [µM]	IC50 [3]	IC50 (Leishmania donovani [4])
COc1ccc(/C=C/C(=O)c2cccc(Br)c2)c(OC)c1	37	16		
COc1ccc(/C=C/C(=O)c2ccccc2OC)c(OC)c1	26	16		
CCCCOc1ccc(C(=O)/C=C/c2c(OC)cccc2OC)cc1		104		
CCCCOc1cccc(C(=O)/C=C/c2ccc(OC)cc2OC)c1	65	20		
COc1ccc(C(=O)/C=C/c2ccc(F)c(F)c2)c(OC)c1	5.3	16		
COc1cccc(C(=O)/C=C/c2ccc(OC)cc2OC)c1	42	18		
CCCCOc1ccccc1/C=C/C(=O)c1ccc(OC)c(OC)c1OC	52	26		
O=C(/C=C/c1ccc([N+](=O)[O-])cc1)c1ccc([N+](=O)[O-])cc1	51	26		
COc1ccc(C(=O)/C=C/c2cccc(Oc3ccccc3)c2)c(OC)c1OC	17	8.7		
CN(C)c1ccc(C(=O)/C=C/c2ccc([N+](=O)[O-])cc2)cc1			Not Active	Not Active
COc1ccc(C(=O)/C=C/c2ccc([N+](C)(C)C)cc2)c(OC)c1OC	35	21		
COc1ccc(C(=O)/C=C/c2cccc(N(C)C)c2)c(OC)c1OC	26	20		
O=C(/C=C/c1ccccc1)c1ccc(F)cc1	23	15		
COc1ccc(C(=O)/C=C/c2ccccc2O)c(OC)c1OC	9	9.3		
O=C(/C=C/c1ccc(Oc2ccccc2)cc1)c1ccc(F)cc1	33	42		
COc1ccc(/C=C/C(=O)c2cccc([N+](=O)[O-])c2)c(OC)c1	18	8.6		
COc1cc(OC)c(/C=C/C(=O)c2ccc(O)cc2)c(OC)c1	44	106		
COc1ccc(C(=O)/C=C/c2ccc(C#N)cc2)c(OC)c1OC	5.4	8.6		
CCCCCCc1cc(/C=C/C(=O)c2ccc(O)cc2)c(OC)cc1O	46	9.7		
COc1cc(/C=C/C(=O)c2ccccc2[N+](=O)[O-])cc(OC)c1	3.7	3.4		
CCCCOc1ccc(C(=O)/C=C/c2cc(OC)cc(OC)c2)cc1	52	35		
COc1cc(/C=C/C(=O)c2cccc(F)c2)cc(OC)c1	9.2	5.5		
COc1cc(/C=C/C(=O)c2ccc(N(C)C)cc2)cc(OC)c1			Not Active	Not Active
C=CCOc1ccc(C(=O)/C=C/c2ccc(OC)c(OC)c2)cc1	51	60		
C=CCOc1ccc(C(=O)/C=C/c2cc(OC)ccc2OC)cc1	55	73		
CCCCCCOc1ccc(C(=O)/C=C/c2ccccc2)cc1	99	62		
CCCc1cc(/C=C/C(=O)c2ccc(O)cc2)c(OC)cc1O	41	26		

Structure (SMILES)	IC50 [1] [µM]	IC50 (Leishmania donovani [2]) [µM]	IC50 [3]	IC50 (Leishmania donovani [4])
COc1cc(/C=C/C(=O)c2ccc(OC)c(OC)c2OC)cc(OC)c1	8.7	8.3		
C=CCOc1ccc(C(=O)/C=C/c2cc(OC)c(CCCCCC)c(OC)c2)cc1	15	19		
O=C(/C=C/c1ccc(F)cc1)c1ccc(C2CCCCC2)cc1	74	27		
COc1ccc(C(=O)/C=C/c2cccc(F)c2)c(OC)c1OC	6.4	9.7		
COc1cc(/C=C/C(=O)c2ccc(C3CCCCC3)cc2)cc(OC)c1	39	31		
COc1ccc(C(=O)/C=C/c2cccc([N+](=O)[O-])c2)c(OC)c1OC	36	17		
C=CCOc1ccc(C(=O)/C=C/c2cc(OC)c(CCCC)c(OC)c2)cc1		90	Not Active	
COc1c(/C=C/C(=O)c2ccc(O)cc2)ccc(O)c1C	27	22		
C=CCOc1ccc(C(=O)/C=C/c2cc(OCC=C)ccc2OCC=C)cc1	61	38		
COc1cc(/C=C/C(=O)c2ccccc2N(C)C)cc(OC)c1	5.7	7.3		
COc1cc(O)cc(C)c1/C=C/C(=O)c1ccc(O)cc1	53	39		
O=C(/C=C/c1ccc(F)cc1)c1ccc(F)cc1	22	15		
COc1ccc(OC)c(/C=C/C(=O)c2ccc(O)cc2)c1	22	23		
C=CCOc1ccc(C(=O)/C=C/c2cc(OC)cc(OC)c2)cc1	25	27		
COc1ccc(/C=C/C(=O)c2ccc(O)cc2)c(OC)c1	71	48		
COc1cc(/C=C/C(=O)c2cccc(N(C)C)c2)cc(OC)c1	5	5.8		
C=CCOc1ccccc1C(=O)/C=C/c1ccc(OC)cc1OC		5	Not Active	
COc1ccc(C(=O)/C=C/c2ccccc2F)c(OC)c1OC	11	15		
O=C(/C=C/c1ccccc1)c1ccc(O)cc1 [4'-HYDROXYCHALCONE]	28	16		
O=C(/C=C/c1ccc(O)cc1)c1ccc(O)cc1 [4,4'-DIHYDROXYCHALCONE]	59	83		
COc1ccc(/C=C/C(=O)c2ccc(OC)cc2)cc1 [4,4'-DIMETHOXYCHALCONE]	112	106		
O=C(/C=C/c1ccc(O)c(O)c1)c1ccc(O)cc1O [BUTEIN]	16	66		
O=C(/C=C/c1ccccc1)c1ccccc1 [CHALCONE]	21	20		
COc1cc(O)ccc1/C=C/C(=O)c1ccc(O)cc1 [ECHINATIN]	94	68		
COc1cc(/C=C/C(=O)c2ccc(O)cc2O)ccc1O [HOMOBUTEIN]	31	16		
C=CC(C)(C)c1cc(/C=C/C(=O)c2ccc(O)cc2)c(OC)cc1O [LICOAGROCHACONE A]	48	13		
